Key:
[1] = molecular target: Matrix metalloproteinase-9 (Homo sapiens, UniProt P14780); test: Inhibition of MMP9
[2] = molecular target: Neutrophil collagenase (Homo sapiens, UniProt P22894); test: Inhibition of MMP8
[3] = molecular target: Collagenase 3 (Homo sapiens, UniProt P45452)
[4] = molecular target: 72 kDa type IV collagenase (Homo sapiens, UniProt P08253); test: Inhibition of MMP2
[5] = Stability in C57BL/6 mouse plasma at 13 to 38 MBq.kg^-1 after 20 mins; format: ADME, organism-based; details: read-out: Stability
Outline: (§1)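 Adult C57BL/6 mice (male and female, 25-30 g) received an ¹⁸F-radiotracer bolus in the tail vein and were killed with i.v. pentobarbitone at 2.5 or 20 min. Blood was drawn by cardiac puncture and plasma separated. Plasma from 2-3 mice (2.5 min) or 4 mice (20 min) was pooled and deproteinized with ice-cold acetonitrile. Supernatant was spiked with unlabeled reference and run on radio-HPLC to give the fraction of intact tracer versus metabolites.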

[6] = Stability in C57BL/6 mouse plasma at 13 to 38 MBq.kg^-1 after 2.5 mins; format: ADME, organism-based; details: read-out: Stability; outline: as §1
[7] = Lipophilicity, log D of the compound; format: physicochemical; details: octanol/water
Outline: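 Shake-flask partition of ¹⁸F-radioligand between 1-octanol and 0.02 M phosphate buffer, pH 7.4. Both layers gamma-counted with decay back-correction. log D taken as log of cpm/mL octanol over cpm/mL buffer. Four repeats, reported as mean ± SD.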

Sequence of Matrix metalloproteinase-9 (P14780 whole entry): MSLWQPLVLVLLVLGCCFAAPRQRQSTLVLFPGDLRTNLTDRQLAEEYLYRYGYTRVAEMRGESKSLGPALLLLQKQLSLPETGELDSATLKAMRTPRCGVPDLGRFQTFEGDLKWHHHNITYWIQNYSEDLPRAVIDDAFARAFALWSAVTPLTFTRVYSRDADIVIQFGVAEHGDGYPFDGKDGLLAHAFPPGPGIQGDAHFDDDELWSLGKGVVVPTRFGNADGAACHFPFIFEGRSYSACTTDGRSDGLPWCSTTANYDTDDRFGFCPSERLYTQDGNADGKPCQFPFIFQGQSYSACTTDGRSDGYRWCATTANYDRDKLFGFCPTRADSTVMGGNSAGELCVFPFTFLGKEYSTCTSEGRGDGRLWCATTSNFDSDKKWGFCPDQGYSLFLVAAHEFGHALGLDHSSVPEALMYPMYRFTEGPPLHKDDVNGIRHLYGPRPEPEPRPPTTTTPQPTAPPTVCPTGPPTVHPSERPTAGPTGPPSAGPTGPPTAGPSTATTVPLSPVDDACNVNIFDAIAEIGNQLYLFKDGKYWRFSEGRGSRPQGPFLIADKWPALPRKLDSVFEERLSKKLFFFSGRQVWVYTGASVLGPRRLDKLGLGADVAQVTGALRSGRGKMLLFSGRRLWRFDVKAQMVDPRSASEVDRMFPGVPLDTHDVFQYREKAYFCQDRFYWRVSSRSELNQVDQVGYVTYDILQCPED
Sequence of 72 kDa type IV collagenase (P08253 whole entry): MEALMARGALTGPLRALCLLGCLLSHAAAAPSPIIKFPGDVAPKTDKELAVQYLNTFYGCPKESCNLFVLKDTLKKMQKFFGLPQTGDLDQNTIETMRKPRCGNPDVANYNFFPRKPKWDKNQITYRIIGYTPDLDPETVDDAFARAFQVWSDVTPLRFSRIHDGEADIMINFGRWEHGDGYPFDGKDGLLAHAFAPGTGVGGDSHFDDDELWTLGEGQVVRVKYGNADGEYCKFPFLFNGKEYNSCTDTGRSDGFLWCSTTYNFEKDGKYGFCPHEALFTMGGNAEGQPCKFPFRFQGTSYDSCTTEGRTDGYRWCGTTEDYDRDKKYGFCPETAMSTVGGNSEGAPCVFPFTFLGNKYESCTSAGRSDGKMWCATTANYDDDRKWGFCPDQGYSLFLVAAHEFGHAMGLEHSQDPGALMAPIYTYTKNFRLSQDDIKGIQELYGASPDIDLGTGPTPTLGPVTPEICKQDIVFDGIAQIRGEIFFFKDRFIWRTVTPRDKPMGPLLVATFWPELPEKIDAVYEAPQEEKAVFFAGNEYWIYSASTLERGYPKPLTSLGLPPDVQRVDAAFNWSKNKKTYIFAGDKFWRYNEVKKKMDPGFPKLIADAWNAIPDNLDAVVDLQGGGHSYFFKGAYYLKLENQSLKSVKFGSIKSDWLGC
Sequence of Neutrophil collagenase (P22894 whole entry): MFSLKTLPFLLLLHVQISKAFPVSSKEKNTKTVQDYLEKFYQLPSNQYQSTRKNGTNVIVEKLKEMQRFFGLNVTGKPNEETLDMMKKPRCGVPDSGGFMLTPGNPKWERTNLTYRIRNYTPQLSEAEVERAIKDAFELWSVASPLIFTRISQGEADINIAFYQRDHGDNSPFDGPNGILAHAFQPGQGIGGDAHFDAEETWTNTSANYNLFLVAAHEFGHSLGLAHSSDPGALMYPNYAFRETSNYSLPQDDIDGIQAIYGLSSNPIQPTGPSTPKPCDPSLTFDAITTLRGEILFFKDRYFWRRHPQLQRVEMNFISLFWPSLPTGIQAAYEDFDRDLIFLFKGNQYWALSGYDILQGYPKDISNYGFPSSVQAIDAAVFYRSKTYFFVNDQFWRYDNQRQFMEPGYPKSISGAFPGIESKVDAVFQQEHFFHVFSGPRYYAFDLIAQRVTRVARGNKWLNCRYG

COc1ccc(S(=O)(=O)N(Cc2ccc(F)nc2)[C@@H](C(=O)NO)C(C)C)cc1
IC50 [1]: 0.5 nM
IC50 [2]: 0.9 nM
IC50 [3]: 0.9 nM
IC50 [4]: 8 nM

COc1ccc(S(=O)(=O)N(Cc2ccc(F)nc2)[C@@H](C(=O)O)C(C)C)cc1
IC50 [1]: 9820 nM
IC50 [2]: 22000 nM
IC50 [3]: 30000 nM
IC50 [4]: 35000 nM

CC(C)[C@H](C(=O)NO)N(Cc1ccccc1)S(=O)(=O)c1ccc(N(C)C)cc1
IC50 [1]: 614 nM
IC50 [2]: 105 nM
IC50 [3]: 10 nM
IC50 [4]: 335 nM

CC(C)[C@H](C(=O)O)N(Cc1ccccc1)S(=O)(=O)c1ccc(N(C)C)cc1
IC50 [1]: 15000 nM
IC50 [2]: 14000 nM
IC50 [3]: 14000 nM
IC50 [4]: 41000 nM

CC(C)[C@H](C(=O)NO)N(Cc1ccccc1)S(=O)(=O)c1ccc(OCC[18F])cc1
remaining at 20 min [5]: 37%
remaining at 2.5 min [6]: 86%
logD [7]: 2.02

CC(C)[C@H](C(=O)NO)N(Cc1cccnc1)S(=O)(=O)c1ccc(OCC[18F])cc1
remaining at 20 min [5]: 53%
logD [7]: 1.34

CC(C)[C@H](C(=O)O)N(Cc1ccccc1)S(=O)(=O)c1ccc(OCCI)cc1
IC50 [1]: 1350 nM
IC50 [4]: 207 nM

COc1ccc(S(=O)(=O)N(Cc2cccnc2F)[C@@H](C(=O)NO)C(C)C)cc1
IC50 [1]: 51 nM
IC50 [2]: 18 nM
IC50 [3]: 50 nM
IC50 [4]: 19 nM

CC(C)[C@H](C(=O)NO)N(Cc1cccnc1)S(=O)(=O)c1ccc([N+](=O)[O-])cc1
IC50 [1]: 5150 nM
IC50 [2]: 14 nM
IC50 [3]: 10 nM
IC50 [4]: 756 nM

CC(C)[C@H](C(=O)O)N(Cc1ccccc1)S(=O)(=O)c1ccc(OCCF)cc1
IC50 [1]: 1300 nM
IC50 [2]: 2460 nM
IC50 [3]: > 100000 nM
IC50 [4]: 5590 nM

CC(C)[C@H](C(=O)NO)N(Cc1cccnc1)S(=O)(=O)c1ccc(F)cc1
IC50 [1]: 414 nM
IC50 [2]: 228 nM
IC50 [3]: 527 nM
IC50 [4]: 120 nM

CC(C)[C@H](C(=O)NO)N(Cc1cccnc1)S(=O)(=O)c1ccc(N(C)C)cc1
IC50 [1]: 1330 nM
IC50 [2]: 1200 nM
IC50 [3]: 1340 nM
IC50 [4]: 992 nM

CC(C)[C@H](C(=O)NO)N(Cc1ccccc1)S(=O)(=O)c1ccc(OCCI)cc1
IC50 [1]: 69 nM
IC50 [2]: 3 nM
IC50 [3]: 10 nM
IC50 [4]: 22 nM

CC(C)[C@H](C(=O)NO)N(Cc1cccnc1)S(=O)(=O)c1ccc(OCCF)cc1
IC50 [1]: 7 nM
IC50 [2]: 2 nM
IC50 [3]: 0.8 nM
IC50 [4]: 3 nM

COc1ccc(S(=O)(=O)N(Cc2cccnc2Br)[C@@H](C(=O)NO)C(C)C)cc1
IC50 [1]: 103 nM
IC50 [2]: 75 nM
IC50 [3]: 59 nM
IC50 [4]: 30 nM

COc1ccc(S(=O)(=O)N(Cc2cccnc2Br)[C@@H](C(=O)O)C(C)C)cc1
IC50 [1]: 35000 nM
IC50 [2]: 7480 nM
IC50 [3]: 34000 nM
IC50 [4]: 9110 nM

CC(C)[C@H](C(=O)O)N(Cc1cccnc1)S(=O)(=O)c1ccc(F)cc1
IC50 [1]: > 100000 nM
IC50 [2]: 71000 nM
IC50 [3]: > 100000 nM
IC50 [4]: > 100000 nM

CC(C)[C@H](C(=O)NO)N(Cc1ccccc1)S(=O)(=O)c1ccc(F)cc1
IC50 [1]: 281 nM
IC50 [2]: 12 nM
IC50 [3]: 384 nM
IC50 [4]: 239 nM

CC(C)[C@H](C(=O)O)N(Cc1ccccc1)S(=O)(=O)c1ccc(F)cc1
IC50 [1]: 821 nM
IC50 [2]: 754 nM
IC50 [3]: 9140 nM
IC50 [4]: 4350 nM

COc1ccc(S(=O)(=O)N(Cc2ccc(Br)nc2)[C@@H](C(=O)NO)C(C)C)cc1
IC50 [1]: 23 nM
IC50 [2]: 20 nM
IC50 [3]: 24 nM
IC50 [4]: 2 nM

COc1ccc(S(=O)(=O)N(Cc2ccc(Br)nc2)[C@@H](C(=O)O)C(C)C)cc1
IC50 [1]: 6930 nM
IC50 [2]: 6760 nM
IC50 [3]: 3260 nM
IC50 [4]: 6120 nM

COc1ccc(S(=O)(=O)N(Cc2cccnc2F)[C@@H](C(=O)O)C(C)C)cc1
IC50 [1]: 10000 nM
IC50 [2]: 78000 nM
IC50 [3]: 41000 nM
IC50 [4]: 20000 nM

CC(C)[C@H](C(=O)NO)N(Cc1ccccc1)S(=O)(=O)c1ccc(OCCF)cc1
IC50 [1]: 50 nM
IC50 [2]: 2 nM
IC50 [3]: 11 nM
IC50 [4]: 4 nM
